pIC50: −log10 of the molar value. The source made the active and inactive calls. The rule behind the calls is not given here.
Legend:
MV4-11 [1] = test: Induction of apoptosis in human MV4-11 cells assessed as viable cells at 4 microM measured after 18 hrs by Annexin V/Propidium iodide stain based Flow cytometry assay (reference value: 53.27%); format: functional; settings: read-out: Activity
[2] = target: T1, Protein deacetylase HDAC6 (Homo sapiens) (UniProt Q9UBN7); test: Inhibition of HDAC6 in human MV4-11 cells assessed as increase in acetylation of alpha tubulin at 0.5 uM measured after 6 hrs by Western blot assay relative to histone H4 acetylation; format: cell-based
T1 sequence (whole entry): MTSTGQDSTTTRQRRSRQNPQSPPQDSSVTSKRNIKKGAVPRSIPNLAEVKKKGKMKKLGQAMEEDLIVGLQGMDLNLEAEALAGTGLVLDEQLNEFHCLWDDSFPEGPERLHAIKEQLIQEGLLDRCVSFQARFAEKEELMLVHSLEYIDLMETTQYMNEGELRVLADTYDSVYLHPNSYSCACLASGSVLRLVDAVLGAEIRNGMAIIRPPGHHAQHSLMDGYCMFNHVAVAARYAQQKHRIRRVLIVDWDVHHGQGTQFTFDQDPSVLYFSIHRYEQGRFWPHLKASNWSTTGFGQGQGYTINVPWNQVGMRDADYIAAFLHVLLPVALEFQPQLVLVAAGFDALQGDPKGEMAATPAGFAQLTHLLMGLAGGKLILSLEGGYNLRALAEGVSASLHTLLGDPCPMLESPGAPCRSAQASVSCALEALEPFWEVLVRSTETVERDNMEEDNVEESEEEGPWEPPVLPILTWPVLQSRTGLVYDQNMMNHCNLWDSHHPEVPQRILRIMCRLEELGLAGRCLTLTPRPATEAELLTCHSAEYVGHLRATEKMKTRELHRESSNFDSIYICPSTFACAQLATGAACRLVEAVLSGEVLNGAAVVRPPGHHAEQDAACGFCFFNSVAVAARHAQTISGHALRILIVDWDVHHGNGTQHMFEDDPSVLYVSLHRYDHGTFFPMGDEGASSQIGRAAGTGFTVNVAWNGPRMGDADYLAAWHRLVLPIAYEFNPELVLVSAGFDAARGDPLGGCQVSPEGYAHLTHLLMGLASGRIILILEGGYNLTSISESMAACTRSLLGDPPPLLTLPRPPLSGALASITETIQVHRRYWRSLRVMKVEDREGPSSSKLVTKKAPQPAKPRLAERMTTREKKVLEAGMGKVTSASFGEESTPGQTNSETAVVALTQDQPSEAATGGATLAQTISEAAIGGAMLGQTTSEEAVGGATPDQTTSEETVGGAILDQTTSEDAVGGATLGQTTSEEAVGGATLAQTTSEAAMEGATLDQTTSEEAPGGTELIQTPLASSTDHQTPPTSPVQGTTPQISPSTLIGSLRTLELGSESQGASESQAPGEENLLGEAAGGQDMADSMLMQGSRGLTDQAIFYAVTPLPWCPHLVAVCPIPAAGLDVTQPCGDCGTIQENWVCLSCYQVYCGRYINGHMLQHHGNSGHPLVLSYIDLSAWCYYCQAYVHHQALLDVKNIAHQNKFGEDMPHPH
Summary of the method: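 MV4-11 cells were exposed to a range of concentrations for 6 h. Protein extracts were run on SDS-PAGE and immunoblotted for acetylated α-tubulin, acetylated histone H3 and acetylated histone H4, with HSC70 as the loading reference. A representative blot of three independent experiments is shown.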

[3] = Toxicity in CD-1 mouse assessed as visible signs of toxicity at 20 mg/kg, po measured after 5 days; format: organism-based; settings: in vivo, 120 h, time 5 day
MV4-11 [4] = test: Induction of apoptosis in human MV4-11 cells assessed as early apoptotic cells at 1 microM measured after 18 hrs by Annexin V/Propidium iodide stain based Flow cytometry assay (reference value: 1.7%); format: functional
[5] = Glutathione reactivity at pH 7.4 assessed as compound remaining measured after 60 mins by LC-MS/MS method; format: physicochemical; settings: glutathione solution, read-out: Stabilty
MV4-11 [6] = test: Induction of apoptosis in human MV4-11 cells assessed as late apoptotic cells at 1 microM measured after 18 hrs by Annexin V/Propidium iodide stain based Flow cytometry assay (reference value: 4.91%); format: functional
[7] = Half life in mouse hepatocytes measured after 120 mins by LC/MS/MS method; format: ADME, cell-based, Hepatocyte
Histone deacetylase 9 = Histone deacetylase 9 (Homo sapiens, UniProt Q9UKV0); test: Inhibition of recombinant full length human HDAC9 expressed in SF9 baculovirus using FAM- labelled acetylated peptide as substrate measured by Electrophoretic mobility shift assay
MV4-11 [8] = test: Induction of apoptosis in human MV4-11 cells assessed as late apoptotic cells at 2 microM measured after 18 hrs by Annexin V/Propidium iodide stain based Flow cytometry assay (reference value: 4.91%); format: functional
MV4-11 [9] = test: Cytotoxicity against human MV4-11 cells measured after 72 hrs by spectrophotometer method; format: functional, cell-based; settings: MV4-11, 72 h
Histone deacetylase 1 = Histone deacetylase 1 (Homo sapiens, UniProt Q13547); test: Inhibition of recombinant full length human HDAC1 expressed in SF9 baculovirus using FAM- labelled acetylated peptide as substrate measured by Electrophoretic mobility shift assay
MV4-11 [10] = test: Induction of apoptosis in human MV4-11 cells assessed as early apoptotic cells at 2 microM measured after 18 hrs by Annexin V/Propidium iodide stain based Flow cytometry assay (reference value: 1.7%); format: functional
MV4-11 [11] = test: Induction of apoptosis in human MV4-11 cells assessed as viable cells at 0.5 microM measured after 18 hrs by Annexin V/Propidium iodide stain based Flow cytometry assay (reference value: 53.27%); format: functional; settings: read-out: Activity
[12] = Apparent permeability across basolateral to apical side in human Caco2 cells measured after 2 hrs by LC-MS/MS method; format: ADME, cell-based; settings: Caco-2
Summary of the method: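 Bidirectional Caco-2 permeability was measured as Papp in the apical-to-basolateral and basolateral-to-apical directions. The efflux ratio was calculated from the two directional Papp values.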

MV4-11 [13] = test: Induction of apoptosis in human MV4-11 cells assessed as viable cells at 2 microM measured after 18 hrs by Annexin V/Propidium iodide stain based Flow cytometry assay (reference value: 53.27%); format: functional; settings: read-out: Activity

Histone deacetylase 9, sequence (Q9UKV0 whole entry): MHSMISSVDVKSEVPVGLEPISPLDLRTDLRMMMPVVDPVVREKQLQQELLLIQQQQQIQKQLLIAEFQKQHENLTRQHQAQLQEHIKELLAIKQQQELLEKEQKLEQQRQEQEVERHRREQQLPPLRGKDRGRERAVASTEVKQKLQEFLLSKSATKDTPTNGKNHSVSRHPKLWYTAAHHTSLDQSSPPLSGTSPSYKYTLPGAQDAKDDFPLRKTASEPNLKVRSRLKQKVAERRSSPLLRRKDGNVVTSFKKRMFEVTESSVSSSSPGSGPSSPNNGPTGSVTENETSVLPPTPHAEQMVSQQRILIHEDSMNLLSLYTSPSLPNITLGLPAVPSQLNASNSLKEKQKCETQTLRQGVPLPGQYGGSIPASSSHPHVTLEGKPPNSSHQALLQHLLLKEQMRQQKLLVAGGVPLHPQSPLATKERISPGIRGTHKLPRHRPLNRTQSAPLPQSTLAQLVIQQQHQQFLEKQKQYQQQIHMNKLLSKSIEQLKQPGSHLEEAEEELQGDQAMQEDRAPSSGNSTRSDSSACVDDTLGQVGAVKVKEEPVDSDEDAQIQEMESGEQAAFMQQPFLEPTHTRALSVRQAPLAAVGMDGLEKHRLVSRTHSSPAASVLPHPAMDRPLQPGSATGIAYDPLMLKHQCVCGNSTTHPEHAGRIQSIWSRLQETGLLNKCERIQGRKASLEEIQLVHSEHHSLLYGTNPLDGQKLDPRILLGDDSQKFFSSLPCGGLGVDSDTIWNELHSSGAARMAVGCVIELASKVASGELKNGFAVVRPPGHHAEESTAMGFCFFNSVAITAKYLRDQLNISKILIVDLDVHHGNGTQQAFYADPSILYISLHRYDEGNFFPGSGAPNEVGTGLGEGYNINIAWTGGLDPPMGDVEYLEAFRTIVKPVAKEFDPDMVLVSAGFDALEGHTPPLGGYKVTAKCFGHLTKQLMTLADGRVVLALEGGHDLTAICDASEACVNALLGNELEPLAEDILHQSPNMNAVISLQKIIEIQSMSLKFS
Histone deacetylase 1, sequence (Q13547 whole entry): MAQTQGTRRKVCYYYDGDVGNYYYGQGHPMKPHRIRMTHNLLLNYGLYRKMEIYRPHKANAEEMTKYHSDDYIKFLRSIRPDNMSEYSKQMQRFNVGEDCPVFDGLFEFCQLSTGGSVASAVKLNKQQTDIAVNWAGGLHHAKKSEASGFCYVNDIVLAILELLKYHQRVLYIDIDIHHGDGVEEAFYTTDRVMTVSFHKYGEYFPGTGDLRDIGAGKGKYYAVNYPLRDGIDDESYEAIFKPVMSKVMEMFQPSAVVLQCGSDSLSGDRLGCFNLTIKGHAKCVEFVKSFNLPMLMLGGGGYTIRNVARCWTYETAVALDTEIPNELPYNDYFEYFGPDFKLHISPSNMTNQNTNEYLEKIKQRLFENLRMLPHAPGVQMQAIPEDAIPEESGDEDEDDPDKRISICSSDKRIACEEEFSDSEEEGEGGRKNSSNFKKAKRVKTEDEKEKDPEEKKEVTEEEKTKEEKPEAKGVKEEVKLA

inhibition [2]: Active
remaining at 1 h [5]: 98%
half-life [7]: 50.9 min
pIC50 (Histone deacetylase 9): < 6.00
pIC50 (Histone deacetylase 1): < 6.00
Papp B→A at 2 h [12]: 9.4 nm/s
Compound: O=C(NO)c1ccc(CNC(=O)c2c(F)c(F)c(F)c(F)c2F)cc1
viability at 4 µM (MV4-11 [1]): 17.9%
Activity [3]: Non-Toxic
Activity (MV4-11 [4]): 4.27%
Activity (MV4-11 [6]): 11.15%
Activity (MV4-11 [8]): 15.93%
pIC50 (MV4-11 [9]): 5.73
Activity (MV4-11 [10]): 7.73%
viability at 0.5 µM (MV4-11 [11]): 47.3%
viability at 2 µM (MV4-11 [13]): 20.2%
